Experimental data taken from ChEMBL document CHEMBL1155224, “Discovery of new inhibitors of resistant Streptococcus pneumoniae penicillin binding protein (PBP) 2x by structure-based virtual screening” (J Med Chem, 2009).
Changes are numbered by the printed parent chain. Values after ≈ are worked out from the molar mass of the structure shown. Active and inactive are the calls of the source. The rule behind the calls is not given here.

Legend:
[1] = biological target: T1, Penicillin-binding protein 2X (Streptococcus pneumoniae R6, UniProt P59676); assay: (§1) Inhibition of penicillin-sensitive Streptococcus pneumoniae R6 PBP2X preincubated for 1 hr before addition of substrate (R)-[2-(benzoylamino)propionylsulfanyl]acetic acid
T1 sequence (P59676 whole entry): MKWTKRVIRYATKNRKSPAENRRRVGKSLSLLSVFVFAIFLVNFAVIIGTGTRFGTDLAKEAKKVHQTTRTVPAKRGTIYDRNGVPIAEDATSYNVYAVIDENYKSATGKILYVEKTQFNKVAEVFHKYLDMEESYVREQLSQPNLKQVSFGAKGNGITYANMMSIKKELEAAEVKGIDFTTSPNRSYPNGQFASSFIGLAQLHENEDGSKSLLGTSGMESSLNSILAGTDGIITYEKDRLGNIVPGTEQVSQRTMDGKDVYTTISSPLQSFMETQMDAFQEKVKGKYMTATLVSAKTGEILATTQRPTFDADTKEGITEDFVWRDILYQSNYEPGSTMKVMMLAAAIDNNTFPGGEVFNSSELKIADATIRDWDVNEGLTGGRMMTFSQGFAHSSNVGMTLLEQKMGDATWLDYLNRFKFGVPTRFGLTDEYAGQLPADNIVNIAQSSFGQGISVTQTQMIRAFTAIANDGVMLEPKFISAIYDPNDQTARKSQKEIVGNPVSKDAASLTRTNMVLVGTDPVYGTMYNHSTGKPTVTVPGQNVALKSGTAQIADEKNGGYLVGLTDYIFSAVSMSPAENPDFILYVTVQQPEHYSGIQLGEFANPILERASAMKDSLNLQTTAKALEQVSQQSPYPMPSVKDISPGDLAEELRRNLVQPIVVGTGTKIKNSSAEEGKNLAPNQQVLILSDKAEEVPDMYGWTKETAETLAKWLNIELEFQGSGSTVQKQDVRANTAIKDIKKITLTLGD
Procedure, shortened: (§2)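 Compounds taken from 100 mM DMF stocks (1% DMF final) and preincubated with 0.09 μM R6-PBP2x in 10 mM sodium phosphate pH 7.0 with 0.01 mg/mL BSA, 60 min, 25 °C. Spontaneous hydrolysis without enzyme measured. Triplicates. IC50 fitted from residual activity versus decreasing inhibitor concentration, with 0.01% Triton X-100.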

[2] = biological target: Penicillin-binding protein 2x (Streptococcus pneumoniae serotype 4 (strain ATCC BAA-334 / TIGR4), UniProt P14677); assay: (§3) Inhibition of penicillin-resistant Streptococcus pneumoniae 5204 PBP2X preincubated for 4 hrs before addition of substrate (R)-[2-(benzoylamino)propionylsulfanyl]acetic acid
Procedure, shortened: (§4)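 0.6 μM 5204-PBP2x preincubated 4 h at 25 °C with inhibitor in 10 mM sodium phosphate pH 7.0, 70 mM D-alanine, 0.01 mg/mL BSA, 1% DMF, 0.01% Triton X-100. Assays were run in triplicate, and IC50 was fitted from residual activity versus decreasing inhibitor concentrations.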

[3] = Inhibition of Streptococcus pneumoniae PBP1B after 60 mins by SDS-PAGE
Procedure, shortened: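 Test compounds incubated with 0.7 μM PBP1b in 10 mM sodium phosphate pH 7.0 for 60 min at 30 °C. Remaining active enzyme counter-labeled with 10 μM fluorescein-labeled ampicillin for 20 min. Reaction stopped, proteins separated by SDS-PAGE and read by fluorescence imaging with background subtracted.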

[4] = biological target: T2, Penicillin-binding protein 2x (Streptococcus pneumoniae serotype 4 (strain ATCC BAA-334 / TIGR4)) (UniProt P14677); assay: Inhibition of penicillin-resistant Streptococcus pneumoniae 5204 PBP2X assessed as residual activity at 100 uM preincubated for 1 hr before addition of substrate (R)-[2-(benzoylamino)propionylsulfanyl]acetic acid
T2 sequence (whole entry): T1 sequence (P59676 whole entry) with M385T

[5] = biological target: T2, Penicillin-binding protein 2x (Streptococcus pneumoniae serotype 4 (strain ATCC BAA-334 / TIGR4)); assay: Inhibition of penicillin-resistant Streptococcus pneumoniae 5204 PBP2X; procedure, shortened: as §4
[6] = biological target: T3, Penicillin-binding protein 2X (Streptococcus pneumoniae R6) (UniProt P59676); assay: as §1; procedure, shortened: as §2
T3 sequence (whole entry): T1 sequence (P59676 whole entry)

[7] = biological target: T2, Penicillin-binding protein 2x (Streptococcus pneumoniae serotype 4 (strain ATCC BAA-334 / TIGR4)); assay: as §3; procedure, shortened: as §4
[8] = system: Streptococcus pneumoniae; assay: Antibacterial activity against penicillin-resistant Streptococcus pneumoniae 5259; type: functional
[9] = system: Streptococcus pneumoniae; assay: Antibacterial activity against penicillin-resistant Streptococcus pneumoniae SP328; type: functional
[10] = biological target: T2, Penicillin-binding protein 2x (Streptococcus pneumoniae serotype 4 (strain ATCC BAA-334 / TIGR4)); assay: Inhibition of penicillin-resistant Streptococcus pneumoniae 5204 PBP2X assessed as residual activity at 200 uM preincubated for 1 hr before addition of substrate (R)-[2-(benzoylamino)propionylsulfanyl]acetic acid

Chain of Penicillin-binding protein 2x (P14677 whole entry, looked up): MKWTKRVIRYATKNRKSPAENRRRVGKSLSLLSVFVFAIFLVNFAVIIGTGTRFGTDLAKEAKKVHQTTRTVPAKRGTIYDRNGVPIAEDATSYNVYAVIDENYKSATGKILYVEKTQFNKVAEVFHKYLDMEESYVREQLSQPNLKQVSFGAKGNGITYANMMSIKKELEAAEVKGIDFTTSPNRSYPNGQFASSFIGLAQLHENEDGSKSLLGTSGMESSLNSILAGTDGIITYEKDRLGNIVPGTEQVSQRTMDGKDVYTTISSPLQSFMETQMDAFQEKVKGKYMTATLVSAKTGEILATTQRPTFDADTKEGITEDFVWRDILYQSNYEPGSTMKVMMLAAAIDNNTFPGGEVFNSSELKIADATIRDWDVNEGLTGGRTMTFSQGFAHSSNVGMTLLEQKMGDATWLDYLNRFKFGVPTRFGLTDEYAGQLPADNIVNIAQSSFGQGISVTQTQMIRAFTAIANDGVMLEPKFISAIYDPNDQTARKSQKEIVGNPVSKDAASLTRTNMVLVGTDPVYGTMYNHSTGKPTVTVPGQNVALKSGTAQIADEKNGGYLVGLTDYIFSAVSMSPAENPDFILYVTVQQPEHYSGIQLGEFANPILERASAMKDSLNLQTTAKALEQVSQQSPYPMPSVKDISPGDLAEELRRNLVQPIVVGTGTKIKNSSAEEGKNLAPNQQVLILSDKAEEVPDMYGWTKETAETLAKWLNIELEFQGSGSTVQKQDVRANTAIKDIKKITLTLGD

O=C(Nc1cccc(C(F)(F)F)c1)Nc1c(Oc2ccc(Cl)c(Cl)c2)ccc(Cl)c1S(=O)(=O)O gave an IC50 [1] of 255 µM, an IC50 [2] of 72 µM and an IC50 ([3]; read-out: IC50) of 88 µM. For the same molecule, the Activity [4] was 50% and the Activity [5] was “Active”.
With CC1(C)S[C@@H]2[C@H](NC(=O)Cc3ccccc3)C(=O)N2[C@H]1C(=O)O [PENICILLIN G] the Activity [6] was “Active”, the Activity [7] was “Active” and the MIC [8] was 0.19 µg/mL (≈ 0.568 µM). It also gave an MIC [9] of 4 µg/mL (≈ 12 µM).
For Cc1ccc(Nc2nnc(CSc3ccc(Cl)cc3)s2)c(S(=O)(=O)O)c1, the IC50 [1] was > 1000 µM, the IC50 [2] was 219 µM and the IC50 [3] was “Not Active”. For the same molecule, the Activity [10] was 54% and the Activity [5] was “Active”.
